Results as given in ChEMBL document CHEMBL4422612, “Small Molecule Inhibitor that Stabilizes the Autoinhibited Conformation of the Oncogenic Tyrosine Phosphatase SHP2” (J Med Chem, 2019).
Positions count from the first letter of the chain named. Calls of active or inactive are those of the source. The rule behind the calls is not given here.

Assays:
[1] = test system: T1, Tyrosine-protein phosphatase non-receptor type 11 (Mus musculus), P35235 [E76K]; experiment: Inhibition of Ptpn11 E76K mutant in Ptpn11 E76K mutant /Mx1-Cre containing mouse bone marrow cells assessed as reduction in GM-CSF-induced colony forming units at 1.25 to 5 uM after 7 days by inverted microscopy
T1 sequence (whole entry): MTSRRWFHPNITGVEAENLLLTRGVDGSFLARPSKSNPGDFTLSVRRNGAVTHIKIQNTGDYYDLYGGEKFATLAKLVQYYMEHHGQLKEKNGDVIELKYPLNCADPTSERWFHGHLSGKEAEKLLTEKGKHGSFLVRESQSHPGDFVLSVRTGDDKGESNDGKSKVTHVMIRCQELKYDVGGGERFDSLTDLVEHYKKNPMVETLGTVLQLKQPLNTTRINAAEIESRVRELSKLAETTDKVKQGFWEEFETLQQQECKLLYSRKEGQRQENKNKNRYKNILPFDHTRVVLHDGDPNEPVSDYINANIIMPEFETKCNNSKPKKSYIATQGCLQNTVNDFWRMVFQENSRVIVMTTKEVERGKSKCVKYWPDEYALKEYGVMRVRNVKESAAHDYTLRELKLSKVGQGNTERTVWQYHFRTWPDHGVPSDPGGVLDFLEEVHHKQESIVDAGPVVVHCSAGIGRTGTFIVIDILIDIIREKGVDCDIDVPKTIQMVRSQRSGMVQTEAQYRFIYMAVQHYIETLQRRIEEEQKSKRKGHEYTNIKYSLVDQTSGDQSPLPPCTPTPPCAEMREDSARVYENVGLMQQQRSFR
Summary of the method: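 Bone marrow from Ptpn11 E76K/+/Mx1-Cre+ and +/+/Mx1-Cre+ mice, 2×10⁴ cells/mL, in 0.9% methylcellulose IMDM with 30% FBS and GM-CSF 1.0 ng/mL, plus compound or DMSO. CFU-GM and CFU-M counted at day 7, normalized to WT DMSO colonies. Mean ± SD of three experiments.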

NCI-H661 = experiment: Growth inhibition of PTPN11 N58S mutant harboring human NCI-H661 cells after 48 hrs by cell proliferation-based assay; type: functional
Summary of the method: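 H661 (PTPN11 N58S/+) and H596 (WT PTPN11) lung cancer cells exposed to a concentration series for 48 h, DMSO as control. Cell number measured by One Solution proliferation assay. Triplicates from one of three repeated experiments.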

[2] = target: T2, Tyrosine-protein phosphatase non-receptor type 11 (Homo sapiens) (UniProt Q06124); experiment: Binding affinity to His-tagged SHP2 (unknown origin) assessed as melting temperature at 5 uM measured every 50 secs by thermal shift assay (reference value: 43.5 +/- 0.95 degC)
T2 sequence (whole entry): T1 sequence (whole entry) with K76E, V450M, V550A, R590K

[3] = test system: T3, Tyrosine-protein phosphatase non-receptor type 11 (Homo sapiens), Q06124 [E76K]; experiment: Inhibition of Ptpn11 E76K mutant in bone marrow cells isolated from JMML patient assessed as inhibition of GM-CSF-induced colony forming units at 1.25 to 5 uM after 14 days by inverted microscopy; type: cell-based
T3 sequence (whole entry): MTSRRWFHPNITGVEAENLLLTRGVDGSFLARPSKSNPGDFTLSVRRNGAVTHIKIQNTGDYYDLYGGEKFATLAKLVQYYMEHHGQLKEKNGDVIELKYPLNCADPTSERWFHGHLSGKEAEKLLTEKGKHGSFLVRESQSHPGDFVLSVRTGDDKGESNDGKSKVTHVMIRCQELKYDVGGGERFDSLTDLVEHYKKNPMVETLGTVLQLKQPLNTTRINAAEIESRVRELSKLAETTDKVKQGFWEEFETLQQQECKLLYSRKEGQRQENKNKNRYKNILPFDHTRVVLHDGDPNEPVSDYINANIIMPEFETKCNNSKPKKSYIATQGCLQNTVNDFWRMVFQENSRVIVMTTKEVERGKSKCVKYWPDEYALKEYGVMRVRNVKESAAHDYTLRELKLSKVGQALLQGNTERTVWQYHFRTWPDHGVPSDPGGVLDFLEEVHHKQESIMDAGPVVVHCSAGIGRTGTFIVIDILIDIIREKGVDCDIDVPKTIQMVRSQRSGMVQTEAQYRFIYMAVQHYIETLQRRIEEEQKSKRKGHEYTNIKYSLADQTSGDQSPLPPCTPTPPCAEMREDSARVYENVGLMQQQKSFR
Summary of the method: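 JMML patient splenocytes, marrow or blood cells (PTPN11 E76K/+), 5×10⁴ cells/mL, with healthy apheresis controls. Plated in 0.9% methylcellulose IMDM with 30% FBS, glutamine, β-mercaptoethanol and GM-CSF 1.0 ng/mL, plus compound or DMSO. Myeloid colonies counted at 14 days, 37 °C, 5% CO2, normalized to DMSO.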

[4] = test system: T3, Tyrosine-protein phosphatase non-receptor type 11 (Homo sapiens), Q06124 [E76K]; experiment: Inhibition of recombinant full length human GST-tagged SHP2 E76K mutant using phospho-peptide as substrate pre-incubated for 30 mins before substrate addition and measured after 30 mins
[5] = target: T2, Tyrosine-protein phosphatase non-receptor type 11 (Homo sapiens); experiment: Binding affinity to His-tagged SHP2 (unknown origin) assessed as melting temperature at 60 uM measured every 50 secs by thermal shift assay (reference value: 43.5 +/- 0.95 degC)
[6] = target: T2, Tyrosine-protein phosphatase non-receptor type 11 (Homo sapiens); experiment: Stable inhibition of human wild-type full length SHP2 at 5 to 20 uM using H-Glu-Phe-pTyr-Ala-Glu-Val-Gly-Arg-Ser-ProPro-Asp-Pro-Ala-Lys as substrate followed by 3 times wash out with phosphate buffer by phosphatase assay
[7] = target: T2, Tyrosine-protein phosphatase non-receptor type 11 (Homo sapiens); experiment: Mixed type inhibition of human wild-type full length SHP2 assessed as substrate [Et] at 10 uM using H-Glu-Phe-pTyr-Ala-Glu-Val-Gly-Arg-Ser-Pro-Pro-Asp-Pro-Ala-Lys as substrate by Lineweaver-Burk plot analysis (reference value: 0.029 uM)

- inhibition [1]: Active
- Tm [2]: 46.3 °C
- inhibition [3]: Active
- inhibition [4]: Dose-dependent effect
- Tm [5]: 48.2 °C
- inhibition [6]: Active
- Activity [7]: 0.029 µM
Compound: CCOc1cc(O)c(C(=O)/C=C/c2ccc(Cl)cc2Cl)cc1CN1CCC=C(n2c(=O)[nH]c3ccccc32)C1
- growth inhibition (GI) (NCI-H661): Active
